In the library only some 5.3% were active in any assay of this set; here they are far more common.
FAK blocker – FAK kinase inhibitors, primary screen, biochemical | Focal adhesion kinase 1 (Homo sapiens), Q05397 | biochemical FAK kinase activity assay | AID 727, 2007 | 97,000 tested, 0.84% active | inhibition, %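 (tested at 7 µM)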; in the data active means inhibition above about 19%
Rev-RRE block – HIV-1 Rev-RRE binding inhibitors, primary screen, biochemical, FRET, protein-RNA interaction | 97,000 tested, 0.79% active | AID 704, 2007 | Rev peptide-RRE RNA binding | P05866 | inhibition, % at 8 µM;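 active means inhibition above the screen-wide mean plus 3 SD, cut at about 35% in these data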
Target sequence (P05866 whole entry, looked up): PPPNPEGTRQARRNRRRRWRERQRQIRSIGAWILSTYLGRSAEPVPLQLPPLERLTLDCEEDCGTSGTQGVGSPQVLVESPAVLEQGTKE
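assay system = Cy5-tagged RRE RNA duplex with fluorescein-tagged Rev peptide | incubation = 5 + 15 min at 25 °C | also added = labelled Rev peptide | measure = % inhibition of FRET ratio versus controls | benchmarks = DMSO wells as 0% and neomycin B wells as 100% inhibition | measured by = FRET fluorescence readout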
EphB4 ephrin blk – EphB4-ephrin-B2 interaction antagonists, primary screen, biochemical, TNYL-RAW peptide probe, fluorescence polarization; Ephrin type-B receptor 4 (Homo sapiens), P54760; EphB4 LBD / TNYL-RAW-Alexa532 peptide; inhibition, % at 7 µM; 97,000 tested, 0.15% active;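 active means inhibition above the screen-wide mean inhibition plus 3 SD, cut at about 15% in these data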
PLK1 inh – human PLK1 kinase inhibitors, primary screen, biochemical, TR-FRET | Serine/threonine-protein kinase PLK1 (Homo sapiens), P53350 | recombinant PLK1 kinase, TR-FRET peptide phosphorylation | inhibition, % at 10 µM | 97,000 tested, 0.53% active;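 active means inhibition of 50% or more in the single-concentration screen; inactive means inhibition below 50%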
Target sequence (P53350 whole entry, looked up): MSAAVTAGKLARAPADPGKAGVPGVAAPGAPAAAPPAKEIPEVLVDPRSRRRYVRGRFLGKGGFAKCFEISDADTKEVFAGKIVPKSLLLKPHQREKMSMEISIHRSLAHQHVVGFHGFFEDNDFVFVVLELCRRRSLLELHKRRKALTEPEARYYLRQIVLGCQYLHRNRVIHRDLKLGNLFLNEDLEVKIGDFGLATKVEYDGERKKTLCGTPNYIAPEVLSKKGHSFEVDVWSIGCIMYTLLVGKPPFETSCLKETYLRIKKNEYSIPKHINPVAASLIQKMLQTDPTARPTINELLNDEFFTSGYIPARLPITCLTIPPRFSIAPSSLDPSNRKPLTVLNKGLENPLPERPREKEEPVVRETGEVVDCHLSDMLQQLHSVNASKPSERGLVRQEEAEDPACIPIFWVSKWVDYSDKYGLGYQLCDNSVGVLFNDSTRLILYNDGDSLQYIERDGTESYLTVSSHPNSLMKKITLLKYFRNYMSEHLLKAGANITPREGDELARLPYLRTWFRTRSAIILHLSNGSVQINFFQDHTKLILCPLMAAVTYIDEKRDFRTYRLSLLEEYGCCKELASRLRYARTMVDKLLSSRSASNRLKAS
Plk1 PBD FP – Plk1 polo box domain binding inhibitors, primary screen, biochemical, fluorescence polarization; AID 693, 2007; inhibition, %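 (tested at about 20 µM)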; Serine/threonine-protein kinase PLK1 (Homo sapiens), P53350; Plk1 PBD phosphopeptide binding; 97,000 tested, 0.13% active; in the data active means inhibition above about 34%, passing the limit was not always enough
Cav3 T inh – Cav3.2 calcium influx blockers – cell-based, Fluo-4 calcium fluorescence, FDSS, MLSMR library, primary screen; 100,000 tested, 4% active; Cav3.2-expressing cells; active compounds read low; Voltage-dependent T-type calcium channel subunit alpha-1H (Homo sapiens), O95180; B-score at 10 µM;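 active means single-dose well whose peak fluorescence ratio is a statistical outlier from its plate by either plate-standardised score or position-corrected B-score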
Large screens that a line does not name were inactive; [ ] = remark or other dose.

COc1ccc(NS(=O)(=O)c2cc(C)ccc2NC(=O)c2cc(C)oc2C)cc1	Cav3 T inh -6.91
CCN(C(=O)c1cnc(N2CCN(c3ncccn3)CC2)c2ccccc12)c1cccc(Cl)c1	Cav3 T inh -6.63
O=C(COC(=O)c1ccco1)NC1CCCCC1	none
Cc1cc(C)cc(C(=O)N(NC(=O)Nc2ccc(Cl)cc2)C(C)(C)C)c1	none
CC(C)(Oc1ccc(Cl)cc1)C(=O)N1CCN(c2ccccn2)CC1	Cav3 T inh -4.5
O=[N+]([O-])c1ccc2c(c1)C(N1CCOCC1)/C(=C/COc1ccc(F)cc1)O2 (centres undefined)	Cav3 T inh -7.26
COc1cccc(C2CC(=O)NC(SC)=C2C#N)c1 (centres undefined)	PLK1 inh 68.6 (no result: Cav3 T inh)
N=c1c2c(-c3ccccc3)c(-c3ccccc3)n(Cc3ccccc3)c2ncn1CCCn1ccnc1	none
CCCOc1cc(C)c(S(=O)(=O)n2ccc(C)n2)cc1C	Cav3 T inh -3.82
N#Cc1c(C(F)(F)F)cc(-c2ccccc2)[nH]c1=O	none
CCOC(=O)N1CCN(C(=O)c2ccc(C#CC3(O)CCCCC3)cc2)CC1	none
CCCCNC(=O)c1onc(CSc2cccc(C)c2)c1C(=O)O	none
CC(=O)c1ccc(OCC(O)CN2CCN(CC(O)COc3ccc(C(C)=O)cc3)CC2)cc1 (centres undefined)	none
N#C/C(=C(/O)CSc1ccccc1C(=O)O)c1nc2ccccc2s1	none
CC(C)C(=O)Nc1ccc(NC(=S)NC(=O)c2ccc([N+](=O)[O-])cc2)cc1	none
COC/C=C/C1=CC2=CC(=O)C(C)(O)C(=O)C2=CO1 (centres undefined)	none (no result: FAK blocker, Rev-RRE block, EphB4 ephrin blk, PLK1 inh, Plk1 PBD FP)
CCOC(=O)C1=C(C)N(Cc2ccccc2)C(=O)NC1c1ccc(OC)cc1 (centres undefined)	Cav3 T inh -5.83
O=C(O)c1ccc(NC(CSCc2cccc(F)c2)C(=O)O)c([N+](=O)[O-])c1 (centres undefined)	none
CC/C(=N\n1nnnc1Nc1ccccc1)c1ccccc1	Cav3 T inh -5.73
COC(=O)CCN(C(=O)C1C2CC3CC(C2)CC1C3)c1ccccn1 (centres undefined)	none (no result: FAK blocker, Rev-RRE block, EphB4 ephrin blk, PLK1 inh, Plk1 PBD FP)
C=CCn1c(SCc2ccc(C#N)cc2)nnc1-c1cccc(Cl)c1	Cav3 T inh -4.92
O=C(CCc1ccccc1)Nc1cc(C(F)(F)F)ccc1Cl	none
O=C(c1ccccc1)c1ccc(OCC(O)CN2CCN(Cc3ccccc3)CC2)cc1 (centres undefined)	none
Cc1cccc(-c2nc(CS(=O)CC(=O)N3CCN(C)CC3)c(C)o2)c1 (centres undefined)	PLK1 inh 57
CCCC1=C(C(=O)OCC)C(c2cc(Cl)cc(OC)c2OCC(=O)OCC)NC(=O)N1 (centres undefined)	Cav3 T inh -5.17
COc1cccc(NC(=O)c2nnn(CCc3ccccc3)c2N)c1	Cav3 T inh -2.6
CC12CCC(C(=O)NCc3ccc4c(c3)OCO4)(C(=O)C1=O)C2(C)C (centres undefined)	none
O=S(=O)(Nc1ccc(S(=O)(=O)N2CCCCCC2)cc1)c1cccs1	none
NC(=O)c1ncn([C@@H]2O[C@H](CO)[C@@H](O)[C@H]2O)c1O	none (no result: FAK blocker, Rev-RRE block, EphB4 ephrin blk, PLK1 inh, Plk1 PBD FP)
O=C(c1c(F)c(F)c(F)c(F)c1F)N1CCc2ccccc21	none
N#C/C(=C(/O)COC(=O)c1ccc2c(c1)OCCO2)c1nc2ccccc2[nH]1	none
CCCCCCNC(=O)n1cc(F)c(=O)[nH]c1=O	none (no result: FAK blocker, Rev-RRE block, EphB4 ephrin blk, PLK1 inh, Plk1 PBD FP)
O=C(CCC1COc2ccccc2O1)Nc1ccc(Cl)cn1 (centres undefined)	Cav3 T inh -5.9
COc1cc2cc(CN(Cc3nnnn3Cc3ccco3)C3CCCCC3)c(=O)[nH]c2cc1OC	Rev-RRE block 45
CCOc1ccc(NCc2nnc(SCc3ccccc3Cl)n2-c2ccccc2)cc1	Cav3 T inh -4.22
N=c1c2c(-c3ccccc3)c(-c3ccccc3)n(Cc3ccco3)c2ncn1Cc1ccco1	Cav3 T inh -9.3 (no result: FAK blocker, Rev-RRE block, EphB4 ephrin blk, PLK1 inh, Plk1 PBD FP)
CCn1c(SCC(=O)Nc2oc(-c3ccccc3)c(-c3ccccc3)c2C#N)nnc1-c1ccncc1	none
C=CCc1cccc(CNc2c(C)n(C)n(-c3ccccc3)c2=O)c1O	Cav3 T inh -3.97
Cc1cccc(N2CCN(C(c3ccccc3)c3nnnn3C(C)(C)C)CC2)c1C (centres undefined)	none (no result: Cav3 T inh)
CCn1c(CNc2ccc(Cl)cc2)nnc1SCc1ccccc1	Cav3 T inh -8.49
CCCCCCCC(=O)N/N=C(\C)c1cccnc1	none
O=C(COc1ccc2ccccc2c1)Nc1ccc(Cc2ccncc2)cc1	PLK1 inh 63.1
N#Cc1c(C(F)(F)F)cc(-c2ccccc2Cl)[nH]c1=O	Cav3 T inh -2.62
COc1ccccc1OC(=O)c1ccc2nsnc2c1	none (no result: Cav3 T inh)
CCCCCn1c(CN2CCN(c3cccc(Cl)c3)CC2)nc2c1c(=O)n(C)c(=O)n2C	none
Cn1c(=O)c2c3c(sc2n2c(SCC(N)=O)nnc12)CC(C(C)(C)C)CC3 (centres undefined)	Cav3 T inh 4.19
Cc1cccc(Nc2nc(N)nc(CN3CCN(c4ccccc4F)CC3)n2)c1	Cav3 T inh -4.9
Cc1cccc(N2CCN(C(=O)CCn3c(=S)[nH]c4cc5c(cc4c3=O)OCO5)CC2C)c1 (centres undefined)	Cav3 T inh -4
Oc1c(Cl)cc(Cl)cc1C=Nc1ccc2c(c1)OCCO2	Rev-RRE block 46, Cav3 T inh -9
CC1=C(C(=O)OCCOc2ccccc2)C(c2ccc(C)o2)C2=C(CC(C)(C)CC2=O)N1 (centres undefined)	Cav3 T inh -7.1
COc1ccc(C2C3=C(Nc4ncnn42)c2ccccc2CC3)cc1OC (centres undefined)	none
O=S(=O)(NC1CCCCCC1)c1ccc(Br)s1	Cav3 T inh -4.89
CCCc1cc(-c2n[nH]c(C)c2-c2ccc(C(=O)OCC)o2)c(O)cc1O	none
O=C(NCc1cccs1)c1nc2c(nnn2Cc2ccccc2Cl)c(=O)[nH]1	Cav3 T inh -4.49
CC1(c2ccc(OC(F)F)cc2)NC(=O)N(CC(=O)Nc2ccc3c(c2)OCO3)C1=O (centres undefined)	none
O=C(CN1CCc2ccccc2C1)Nc1ccc(Br)cc1	Cav3 T inh -4.1
CCNc1nc(SCc2ccccc2)nc(N2CCOCC2)n1	Cav3 T inh -4.95
CCOc1ccc(N(CC(=O)N2CCc3ccccc32)S(=O)(=O)c2c(C)noc2C)cc1	none
COC(=O)C[C@H]1c2cc(F)cc(F)c2S(=O)(=O)N1C1CCN(Cc2ccccc2)CC1	none (no result: FAK blocker, Rev-RRE block, EphB4 ephrin blk, PLK1 inh, Plk1 PBD FP)
c1ccc(-c2nnc(CN3CCCc4ccccc43)o2)cc1	Rev-RRE block 83.5[fluorescence artefact?] (no result: Cav3 T inh)
Cc1ccc(N2C(=O)[C@@H]3[C@H](C2=O)[C@H]2C=CC=NN2[C@@H]3C(=O)Nc2ccc(Cl)cc2)cc1	none
COc1c(N2CCN(C(=S)NCc3ccccc3)C(C)C2)c(F)cc2c(=O)c(C(=O)O)cn(C3CC3)c12 (centres undefined)	Cav3 T inh 2.84
CCCCn1c(NCc2ccccc2O)nc2ccccc21	none

High-throughput results: PubChem, several laboratories
